# Assay results taken from ChEMBL document CHEMBL4257594 (J Med Chem, 2018).
# Activity calls are given as the source filed them. The rule behind the calls is not given here.
# Assays:
# HUVEC [1] = assay: Anti-angiogenic activity against HUVEC after 24 hrs by scintillation counting based [3H]-thymidine incorporation assay; format: functional, cell-based; conditions: Homo sapiens
# Procedure, shortened: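 HUVEC seeded at 2000 cells/well and left to settle overnight, then drug added in triplicate for 24 h. Mean ± SD of three independent experiments run in triplicate.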
# Cytochrome P450 3A4 = Cytochrome P450 3A4 (Homo sapiens, UniProt P08684); assay: (§1) Inhibition of human liver microsome CYP3A4 at 1 uM expressed in baculosomes using fluorogenic-DBOMF as substrate preincubated for 10 mins followed by substrate addition and measured after 60 mins by fluorescence based assay; format: ADME, microsomes; conditions: microsomes, 1 h, 1 µM
# Chain of Cytochrome P450 3A4 (P08684 whole entry): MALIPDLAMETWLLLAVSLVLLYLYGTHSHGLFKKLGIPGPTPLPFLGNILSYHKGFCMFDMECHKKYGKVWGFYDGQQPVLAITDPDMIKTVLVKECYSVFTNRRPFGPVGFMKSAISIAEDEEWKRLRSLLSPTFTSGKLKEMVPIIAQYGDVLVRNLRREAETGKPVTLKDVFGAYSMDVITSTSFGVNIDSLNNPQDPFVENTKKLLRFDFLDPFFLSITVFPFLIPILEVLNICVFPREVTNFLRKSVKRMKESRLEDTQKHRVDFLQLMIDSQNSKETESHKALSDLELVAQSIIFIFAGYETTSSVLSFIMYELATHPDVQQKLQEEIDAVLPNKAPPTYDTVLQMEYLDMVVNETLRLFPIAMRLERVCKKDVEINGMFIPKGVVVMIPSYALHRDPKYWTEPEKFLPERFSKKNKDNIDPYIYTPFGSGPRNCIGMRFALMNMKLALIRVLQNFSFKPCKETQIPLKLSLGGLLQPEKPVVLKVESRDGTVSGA
# Procedure, shortened: (§2)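 CYP3A4 baculosomes preincubated with drug at 1 µM for 10 min at 37 °C before Vivid green substrate added. Fluorescence (ex/em 485/520) read 60 min after substrate addition. Percent inhibition set against 10 μM ketoconazole as the 100% control; mean ± SD of three independent experiments run in triplicate.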
# CYP3A4 = CYP3A4 (Homo sapiens, UniProt P08684); assay: as §1; format: ADME, microsomes; conditions: recombinant CYP3A4 expressed in baculosomes, probe DBOMF (fluorogenic); procedure, shortened: as §2
# Chain of CYP3A4 (P08684 whole entry): as above
# [2] = target: Non-selective voltage-gated ion channel VDAC1 (Homo sapiens) (UniProt P21796); assay: Binding affinity to VDAC1 (unknown origin) at 10 uM using itraconazole as probe by photoaffinity probe competitor assay
# Chain of Non-selective voltage-gated ion channel VDAC1 (Homo sapiens) (P21796 whole entry): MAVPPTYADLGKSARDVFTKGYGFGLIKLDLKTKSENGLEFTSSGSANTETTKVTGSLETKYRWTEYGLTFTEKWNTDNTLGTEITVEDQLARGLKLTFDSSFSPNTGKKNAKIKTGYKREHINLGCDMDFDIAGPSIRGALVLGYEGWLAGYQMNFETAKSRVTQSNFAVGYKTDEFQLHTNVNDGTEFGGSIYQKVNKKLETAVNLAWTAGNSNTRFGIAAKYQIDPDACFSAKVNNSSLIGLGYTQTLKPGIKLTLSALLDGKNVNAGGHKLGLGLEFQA
# [3] = target: T1, NPC intracellular cholesterol transporter 1 (Homo sapiens) (UniProt O15118); assay: Binding affinity to NPC1 in HUVEC assessed as increase in cholesterol accumulation in late endosome/lysosome at 0.2 uM after 14 hrs by filipin staining-based confocal microscopy; format: cell-based
# T1 sequence (whole entry): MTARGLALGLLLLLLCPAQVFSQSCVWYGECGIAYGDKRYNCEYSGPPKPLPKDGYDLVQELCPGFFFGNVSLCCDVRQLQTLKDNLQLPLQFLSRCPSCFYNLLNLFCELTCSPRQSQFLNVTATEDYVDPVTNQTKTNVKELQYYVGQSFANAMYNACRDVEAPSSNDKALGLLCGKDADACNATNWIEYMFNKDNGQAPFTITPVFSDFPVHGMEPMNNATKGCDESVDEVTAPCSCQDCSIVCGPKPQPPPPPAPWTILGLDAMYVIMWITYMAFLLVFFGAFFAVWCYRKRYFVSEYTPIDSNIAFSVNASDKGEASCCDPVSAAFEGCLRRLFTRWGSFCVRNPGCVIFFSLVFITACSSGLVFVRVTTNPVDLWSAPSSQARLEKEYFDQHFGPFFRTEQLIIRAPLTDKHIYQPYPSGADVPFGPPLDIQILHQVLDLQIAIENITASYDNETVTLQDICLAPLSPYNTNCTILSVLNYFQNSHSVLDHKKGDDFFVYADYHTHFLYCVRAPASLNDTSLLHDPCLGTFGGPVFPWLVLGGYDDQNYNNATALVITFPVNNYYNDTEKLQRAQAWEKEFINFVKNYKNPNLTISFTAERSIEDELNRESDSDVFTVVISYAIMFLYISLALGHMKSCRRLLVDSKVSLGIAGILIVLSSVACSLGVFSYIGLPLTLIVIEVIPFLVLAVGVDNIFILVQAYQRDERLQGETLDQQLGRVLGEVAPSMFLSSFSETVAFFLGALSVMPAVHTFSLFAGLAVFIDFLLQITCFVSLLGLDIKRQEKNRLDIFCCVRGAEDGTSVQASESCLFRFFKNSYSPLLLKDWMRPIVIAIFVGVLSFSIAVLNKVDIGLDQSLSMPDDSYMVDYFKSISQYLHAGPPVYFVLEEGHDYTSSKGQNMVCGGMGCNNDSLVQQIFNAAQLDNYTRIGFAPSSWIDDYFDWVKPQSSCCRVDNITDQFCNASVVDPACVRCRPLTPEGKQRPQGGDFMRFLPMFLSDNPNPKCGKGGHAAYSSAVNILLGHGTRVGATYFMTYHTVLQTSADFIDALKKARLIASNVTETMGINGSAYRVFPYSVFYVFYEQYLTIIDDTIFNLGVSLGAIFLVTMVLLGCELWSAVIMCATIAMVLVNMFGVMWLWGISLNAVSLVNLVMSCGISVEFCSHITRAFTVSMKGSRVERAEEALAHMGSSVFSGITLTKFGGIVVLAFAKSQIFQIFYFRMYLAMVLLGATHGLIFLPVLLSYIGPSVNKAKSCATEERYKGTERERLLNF
# Procedure, shortened: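 Methods give HUVEC (2,000) on chamber slides, settled overnight, then 0.1 µM drug or DMSO for 14 h; legend gives 0.2 μM for 24 h. Cells fixed in 4% paraformaldehyde for 15 min, then stained with 50 µg/ml filipin for 1 h in the dark. Imaged by confocal microscopy at 360/460 nm.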
# HUVEC [4] = assay: Antiangiogenic activity in HUVEC assessed as inhibition of tube formation at 5 uM after 24 hrs by matrigel assay relative to control; format: functional; conditions: Homo sapiens
# Procedure, shortened: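 HUVEC (70,000 per well) plated on Matrigel-coated wells in medium containing drug or DMSO. After 24 h, stained with 2 μM calcein AM for 15 min, medium replaced, and tube networks imaged by fluorescence microscopy. Total tube length quantified from the images and compared with DMSO.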
Structure (SMILES),IC50 (HUVEC [1]),inhibition (INH) (Cytochrome P450 3A4),"inhibition at 1 h, 1 µM (CYP3A4)",Activity [2],Activity [3],inhibition at 5 µM (HUVEC [4])
CCC(C)n1ncn(-c2ccc(N3CCN(c4ccc(OC[C@@H]5CO[C@@](Cn6cccn6)(c6ccc(Cl)cc6Cl)O5)cc4)CC3)cc2)c1=O (stereo partly specified),307 nM,Not Active,–,–,–,–
CCC(C)n1ncn(-c2ccc(N3CCN(c4ccc(OC[C@@H]5CO[C@@](Cn6ccnc6-c6ccccc6)(c6ccc(Cl)cc6Cl)O5)cc4)CC3)cc2)c1=O (stereo partly specified),136 nM,–,23%,Active,–,–
CCC(C)n1ncn(-c2ccc(N3CCN(c4ccc(OC[C@@H]5CO[C@@](Cn6nc(C)nc6C)(c6ccc(Cl)cc6Cl)O5)cc4)CC3)cc2)c1=O (stereo partly specified),221 nM,–,27%,–,–,–
CCC(C)n1ncn(-c2ccc(N3CCN(c4ccc(OC[C@@H]5CO[C@@](CN6CCNCC6)(c6ccc(Cl)cc6Cl)O5)cc4)CC3)cc2)c1=O (stereo partly specified),608 nM,–,91%,–,–,–
CCC(C)n1ncn(-c2ccc(N3CCN(c4ccc(OC[C@@H]5CO[C@@](CN(C)C)(c6ccc(Cl)cc6Cl)O5)cc4)CC3)cc2)c1=O (stereo partly specified),1400 nM,Not Active,–,–,–,–
CCC(C)n1ncn(-c2ccc(N3CCN(c4ccc(OC[C@@H]5CO[C@@](Cn6ncnn6)(c6ccc(Cl)cc6Cl)O5)cc4)CC3)cc2)c1=O (stereo partly specified),124 nM,–,17%,–,–,–
CCC(C)n1ncn(-c2ccc(N3CCN(c4ccc(OC[C@@H]5CO[C@@](Cn6c(C)cnc6C)(c6ccc(Cl)cc6Cl)O5)cc4)CC3)cc2)c1=O (stereo partly specified),765 nM,–,23%,–,–,–
CCC(C)n1ncn(-c2ccc(N3CCN(c4ccc(OC[C@@H]5CO[C@@](Cn6cnc(C(F)(F)F)n6)(c6ccc(Cl)cc6Cl)O5)cc4)CC3)cc2)c1=O (stereo partly specified),270 nM,Not Active,–,–,Active,–
CCC(C)n1ncn(-c2ccc(N3CCN(c4ccc(OC[C@@H]5CO[C@@](Cn6cnc(C)c6)(c6ccc(Cl)cc6Cl)O5)cc4)CC3)cc2)c1=O (stereo partly specified),102 nM,–,98%,–,–,–
CCC(C)n1ncn(-c2ccc(N3CCN(c4ccc(OC[C@@H]5CO[C@@](Cn6nnnc6C)(c6ccc(Cl)cc6Cl)O5)cc4)CC3)cc2)c1=O (stereo partly specified),101 nM,–,7%,–,–,–
CCC(C)n1ncn(-c2ccc(N3CCN(c4ccc(OC[C@@H]5CO[C@@](Cn6cnc(C)n6)(c6ccc(Cl)cc6Cl)O5)cc4)CC3)cc2)c1=O (stereo partly specified),272 nM,–,30%,–,–,–
CCC(C)n1ncn(-c2ccc(N3CCN(c4ccc(OC[C@@H]5CO[C@@](CC6CCCC6)(c6ccc(Cl)cc6Cl)O5)cc4)CC3)cc2)c1=O (stereo partly specified),512 nM,Not Active,–,–,–,–
CCc1nccn1C[C@@]1(c2ccc(Cl)cc2Cl)OC[C@@H](COc2ccc(N3CCN(c4ccc(-n5cnn(C(C)CC)c5=O)cc4)CC3)cc2)O1 (stereo partly specified),224 nM,–,7%,–,–,–
CCC(C)n1ncn(-c2ccc(N3CCN(c4ccc(OC[C@@H]5COC(c6ccc(Cl)cc6Cl)O5)cc4)CC3)cc2)c1=O (mixture of isomers),328 nM,Not Active,–,–,–,–
CCC(C)n1ncn(-c2ccc(N3CCN(c4ccc(OC[C@@H]5CO[C@@](CBr)(c6ccc(Cl)cc6Cl)O5)cc4)CC3)cc2)c1=O (stereo partly specified),569 nM,–,3%,–,–,–
CCC(C)n1ncn(-c2ccc(N3CCN(c4ccc(OC[C@@H]5CO[C@@](Cn6ccnc6C)(c6ccc(Cl)cc6Cl)O5)cc4)CC3)cc2)c1=O (stereo partly specified),173 nM,–,71%,–,–,–
CCC(C)n1ncn(-c2ccc(N3CCN(c4ccc(OCC5COC(Cn6cncn6)(c6ccc(Cl)cc6Cl)O5)cc4)CC3)cc2)c1=O (stereo unspecified) [ITRACONAZOLE],–,–,84%,–,Active,45%
CCC(C)n1ncn(-c2ccc(N3CCN(c4ccc(OC[C@@H]5CO[C@@](Cn6ccnc6)(c6ccc(Cl)cc6Cl)O5)cc4)CC3)cc2)c1=O (stereo partly specified),85 nM,–,99%,–,–,–
CCC(C)n1ncn(-c2ccc(N3CCN(c4ccc(OC[C@@H]5CO[C@@](CN6CCN(C)CC6)(c6ccc(Cl)cc6Cl)O5)cc4)CC3)cc2)c1=O (stereo partly specified),396 nM,–,18%,–,–,–
CCC(C)n1ncn(-c2ccc(N3CCN(c4ccc(OC[C@@H]5CO[C@@](Cc6ccccc6)(c6ccc(Cl)cc6Cl)O5)cc4)CC3)cc2)c1=O (stereo partly specified),513 nM,Not Active,–,–,–,–
CCC(C)n1ncn(-c2ccc(N3CCN(c4ccc(OC[C@@H]5CO[C@@](Cn6cc(C)nc6C)(c6ccc(Cl)cc6Cl)O5)cc4)CC3)cc2)c1=O (stereo partly specified),492 nM,–,38%,–,–,–
CCC(C)n1ncn(-c2ccc(N3CCN(c4ccc(OC[C@@H]5CO[C@@](Cn6ccnc6C(C)C)(c6ccc(Cl)cc6Cl)O5)cc4)CC3)cc2)c1=O (stereo partly specified),84 nM,–,6%,–,Active,–
CCC(C)n1ncn(-c2ccc(N3CCN(c4ccc(OC[C@@H]5CO[C@@](Cn6nnnc6-c6ccccc6)(c6ccc(Cl)cc6Cl)O5)cc4)CC3)cc2)c1=O (stereo partly specified),119 nM,–,18%,–,–,–
CCC(C)n1ncn(-c2ccc(N3CCN(c4ccc(OC[C@@H]5CO[C@@](Cn6cc(C(F)(F)F)nc6C)(c6ccc(Cl)cc6Cl)O5)cc4)CC3)cc2)c1=O (stereo partly specified),441 nM,Not Active,–,–,–,–
CCC(C)n1ncn(-c2ccc(N3CCN(c4ccc(OC[C@@H]5CO[C@@](CC)(c6ccc(Cl)cc6Cl)O5)cc4)CC3)cc2)c1=O (stereo partly specified),353 nM,Not Active,–,–,–,–
CCC(C)n1ncn(-c2ccc(N3CCN(c4ccc(OC[C@@H]5CO[C@@](CN6CCOCC6)(c6ccc(Cl)cc6Cl)O5)cc4)CC3)cc2)c1=O (stereo partly specified),1180 nM,–,16%,–,–,–
